The term inhibition in vivo denotes the relative decrease from the control value, in per cent.

These results are taken from ChEMBL document CHEMBL1147162, “Synthesis, pharmacological evaluation and electrochemical studies of novel 6-nitro-3,4-methylenedioxyphenyl-N-acylhydrazone derivatives: Discovery of LASSBio-881, a new ligand of cannabinoid receptors” (2007).

Assay [1] has as its system Mus musculus. Briefly: Antihyperalgesic effect against formalin-induced pain in mouse at 100 umol/kg, po assessed as licking activity in inflammatory phase. In kind it is functional. The gist of the method: (§1)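 Mice injected subplantar in one hind paw with 20 µL 2.5% formalin; compounds given orally at 100 µmol/kg in 5% arabic gum 60 min before. Time spent licking or biting the injected paw was recorded, with the neurogenic phase at 0–5 min and the inflammatory phase at 15–30 min. Percent inhibition is vs vehicle (ANOVA/Dunnett).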

Assay [2] relates to Rattus norvegicus. Briefly: Antiinflammatory activity against carrageenan-induced paw edema in Wistar rat. In kind it is functional. Particulars: read-out: ID50 (the source's name). In short, it runs like this:
(§2)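 Fasted Wistar rats of both sexes (150–200 g) were dosed orally at 300 µmol/kg in 5% arabic gum in saline. One hour later they were injected subplantar with 0.1 mg/paw carrageenan, with saline in the contralateral paw. Paw volume was read by plethysmometer 3 h later as the difference between the paws. Results are % inhibition vs vehicle; ID50 is also given.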
A general note: In the carrageenan paw model, swelling and tenderness develop within hours.

For assay [3], the system named is Mus musculus. Briefly: Antiinflammatory activity against AA-induced ear edema in Swiss mouse at 300 umol/kg, po after 1 hr. In kind it is functional. The gist of the method:
(§3)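 Fasted Swiss mice received an oral dose of 300 µmol/kg (5% arabic gum suspension) 1 h before topical challenge on the right ear (20 µl acetone): AA 500 µg/ear or TPA 2 µg/ear. The left ear got acetone. Ears were weighed from 7 mm punches 1 h after AA or 6 h after TPA. Inhibition = (C−T)/C×100 vs vehicle.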

For assay [4], the system named is Mus musculus. Briefly: Antiinflammatory activity against TPA-induced ear edema in Swiss mouse at 300 umol/kg, po after 6 hrs. In kind it is functional. The gist of the method: as §3
The subject of assay [5] is Rattus norvegicus. Briefly: Antiinflammatory activity against carrageenan-induced paw edema in Wistar rat at 300 umol/kg, po after 3 hrs. In kind it is functional. The gist of the method:
as §2

The test system of assay [6] is Mus musculus. Briefly: Antihyperalgesic effect against formalin-induced pain in mouse at 100 umol/kg, po assessed as licking activity in neurogenic phase. Format: functional. In short, it runs like this: as §1
Assay [7] has as its system Radical scavenging activity. Briefly: Antioxidant activity assessed as DPPH radical scavenging activity at 0.1 mM. In kind it is functional.
Assay [8] deals with Cannabinoid receptor 1 (Mus musculus) (UniProt P47746). Briefly: Displacement of [3H]SR141716A from CB1 cannabinoid receptor in Swiss mouse brain homogenate. Format: tissue-based. In short, it runs like this:
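Swiss mouse (30–40 g) whole-brain membranes, 160 µg protein, were incubated with 10 nM [3H]SR141716A plus PMSF (FAAH inhibitor) in Tris/EDTA/MgCl2 buffer with fatty acid-free BSA, pH 7.4, for 1 h at 30 °C. Nonspecific binding was set with 100 µM AM281. Samples were filtered on PEI-treated filters and counted by scintillation; n = 5 animals.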
For orientation: Loss of bound radioactivity is the signal in a displacement assay; it reports binding, not function.

The nature of assay [9]: Antioxidant activity assessed as superoxide degradation at 0.25 mM. In kind it is functional. In short, it runs like this: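 The reaction was started with xanthine oxidase (~0.2 U/mL). Cytochrome c reduction was read spectrophotometrically at the Soret band as ΔA/min; % degradation is relative to vehicle.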
Assay [10] is described as follows: Antioxidant activity assessed as hydroxyl radical degradation at 0.5 mM. In kind it is functional. In short, it runs like this: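 2-Deoxy-D-ribose (10 mM) was incubated with Hepes pH 7.2 (10 mM), compound in DMSO (0.5 mM) and H2O2 (1 mM) for 1 h at 37 °C, started with Fe(NH4)2(SO4)2 10 µM. Results are % degradation vs vehicle.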
Assay [11] concerns T-cell. Briefly: Induction of anti CD3-stimulated T-lymphocyte apoptosis after 48 hrs. Format: functional. The gist of the method:
(§4)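 Nylon wool-enriched mouse splenic T cells (10^6/mL, DMEM + 1% nutridoma) were stimulated with anti-CD3 (145.2C11) plus PMA, with or without compound at 10 µM, for 48 h at 37 °C in 7% CO2. They were stained with FITC-annexin V (apoptosis) and 7-AAD (necrosis) and analysed by flow cytometry. Runs were in triplicate with at least 3 experiments.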

Assay [12] relates to T-cell. In words: Induction of anti CD3-stimulated T-lymphocyte necrosis after 48 hrs. In kind it is functional. In short, it runs like this:
as §4

A further assay deals with Lymphocyte. In words: Inhibition of lymphocyte proliferation. Format: functional, cell-based. The gist of the method: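 Nylon wool-enriched splenic T cells in supplemented DMEM + 1% nutridoma were cultured in triplicate with soluble anti-CD3 (2% v/v 145.2C11) and PMA 0.5 ng/mL plus compound for 3 days at 37 °C in 7% CO2. [3H]thymidine (1.0 µCi/well) was added for the last 18 h and incorporation counted; at least 3 experiments.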

Assay [13] deals with Mus musculus. Briefly: Antinociceptive activity in Swiss mouse at 100 umol/kg, po assessed as increase in latency time. Format: functional, organism-based. The gist of the method:
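Hot plate held at 55 ± 1 °C. Swiss mice of both sexes (18–25 g), fasted 8 h, were given 100 µmol/kg orally. Latency to first paw licking or jumping was read at 0, 30, 60, 90 and 120 min, with a 25 s cut-off. Morphine 39.5 µmol/kg was the positive control; n = 7–10.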

The source made the active and inactive calls.

Chain of Cannabinoid receptor 1 (Mus musculus) (P47746 whole entry): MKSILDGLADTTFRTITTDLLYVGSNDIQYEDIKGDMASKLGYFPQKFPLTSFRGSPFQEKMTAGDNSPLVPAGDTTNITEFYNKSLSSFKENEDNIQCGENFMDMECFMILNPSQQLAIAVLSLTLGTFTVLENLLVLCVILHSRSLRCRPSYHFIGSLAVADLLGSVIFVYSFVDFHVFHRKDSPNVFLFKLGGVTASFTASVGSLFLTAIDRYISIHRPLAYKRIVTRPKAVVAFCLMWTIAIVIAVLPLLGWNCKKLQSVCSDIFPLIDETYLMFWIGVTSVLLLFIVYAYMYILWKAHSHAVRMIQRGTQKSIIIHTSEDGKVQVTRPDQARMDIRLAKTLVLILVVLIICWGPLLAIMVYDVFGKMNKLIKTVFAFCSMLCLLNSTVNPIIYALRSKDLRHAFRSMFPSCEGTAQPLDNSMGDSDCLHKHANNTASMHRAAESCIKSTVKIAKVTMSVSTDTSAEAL

As to `CS(=O)(=O)Nc1ccc([N+](=O)[O-])cc1Oc1ccccc1` [NIMESULIDE], the inhibition in vivo at 100 µmol/kg is 70.3% in the assay on Mus musculus [1] and 9.3% in the assay on Mus musculus [6]. The ED50 with Rattus norvegicus [2] was 22.7 µmol/kg. Further, the inhibition in vivo at 300 µmol/kg in the assay with Mus musculus [3] is 100%; in the assay on Mus musculus [4], -10.6%; with Rattus norvegicus [5], 57.5%.

For the compound `CC(C)(C)c1cc(/C=N/NC(=O)c2cc3c(cc2[N+](=O)[O-])OCO3)cc(C(C)(C)C)c1O`, the Activity in assay [7] is 32%; in assay [8] it was 71%; in assay [9], -2.9%; in assay [10] it was 84.6%; in the assay on T-cell [11] it was 43.8%; with T-cell [12], 0%. Besides, the inhibition in vivo at 100 µmol/kg in the assay with Mus musculus [1] stood at 13.4%; in the assay on Mus musculus [6], 44.5%. Moreover, in the assay on Rattus norvegicus [2], the ED50 was determined as 195 µmol/kg. The values for the inhibition in vivo at 300 µmol/kg in the assay with Mus musculus [3], with Mus musculus [4] and with Rattus norvegicus [5] were 36%, 24.1% and 31.7%, respectively. Moreover, the outcome in the assay with Lymphocyte and in the assay with Mus musculus [13] was Active.

For the compound `O=C(N/N=C/c1ccco1)c1cc2c(cc1[N+](=O)[O-])OCO2`, the inhibition in vivo at 300 µmol/kg in the assay on Rattus norvegicus [5] was 4.1%.

Regarding `O=C(N/N=C/c1ccccc1)c1cc2c(cc1[N+](=O)[O-])OCO2`, the Activity in [7] was determined as 7.49%; in [9], 19.6%; in assay [10], 83.2%. Besides, the inhibition in vivo at 100 µmol/kg with Mus musculus [1] was 1.5%; in the assay on Mus musculus [6], -21.1%. Further, the inhibition in vivo at 300 µmol/kg in the assay on Rattus norvegicus [5] turned out to be 3.5%.

On to `O=C(N/N=C/c1ccc[nH]1)c1cc2c(cc1[N+](=O)[O-])OCO2`, for which the inhibition in vivo at 300 µmol/kg in the assay on Rattus norvegicus [5] came out at 20.9%.

For `O=C(N/N=C/c1ccncc1)c1cc2c(cc1[N+](=O)[O-])OCO2`, the inhibition in vivo at 300 µmol/kg with Rattus norvegicus [5] turned out to be 13.3%.

With `O=C(N/N=C/c1cccs1)c1ccc2c(c1)OCO2`, the inhibition in vivo at 100 µmol/kg worked out at 48.6% in the assay with Mus musculus [1] and 17.9% in the assay with Mus musculus [6]. For the same compound, the ED50 in the assay with Rattus norvegicus [2] was determined as 14.3 µmol/kg. The results for the inhibition in vivo at 300 µmol/kg in the assay on Mus musculus [3], with Mus musculus [4] and in the assay with Rattus norvegicus [5] were -1.6%, -10.5% and 29.7%, respectively.

As for `CCCCC/C=C\C/C=C\C/C=C\C/C=C\CCCC(=O)NCCO` [ANANDAMIDE], the Activity is 50.8% with T-cell [11] and 0.1% in the assay on T-cell [12].

Consider `CC(C)(C)c1cc(/C=N/NC(=O)c2ccc3c(c2)OCO3)cc(C(C)(C)C)c1O`, for which the Activity is 45.7% in [7] and 85.2% in assay [10]. Besides, the results for the inhibition in vivo at 100 µmol/kg in the assay on Mus musculus [1] and with Mus musculus [6] were 3.1% and 4.1%, respectively. Also, the ED50 with Rattus norvegicus [2] was determined as 96.5 µmol/kg. Also, the inhibition in vivo at 300 µmol/kg is 26.7% with Mus musculus [3], -19.6% in the assay on Mus musculus [4] and 36.4% with Rattus norvegicus [5].

With `O=C(N/N=C/c1cccs1)c1cc2c(cc1[N+](=O)[O-])OCO2`, the inhibition in vivo at 300 µmol/kg in the assay with Rattus norvegicus [5] stood at 3.4%.

`O=C(N/N=C/c1ccccn1)c1cc2c(cc1[N+](=O)[O-])OCO2`: the inhibition in vivo at 300 µmol/kg with Rattus norvegicus [5] stood at 22.8%.
